Results taken from paper PMC13031150 (Acta Pharmaceutica Sinica. B, 2025).

What was measured:
[1] = test system: KBM5-T315I cells; assay: CCK-8 cell viability assay, including SynergyFinder synergy analysis; type: cell-based, human
How it was run: (§1)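 Viability was read by CCK-8. […] A second test compound, 0–80 μmol/L alone or with a TKI, was given for 12 h. δ-scores came from SynergyFinder: >10 synergy, <−10 antagonism. SEM, n = 3.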

[2] = test system: KBM5-T315I-PGK1-KD, PGK1-OE and PGK1-T378P cells; assay: CCK-8 cell viability in PGK1-modified KBM5-T315I cells; type: cell-based, human; conditions: KBM5-T315I-PGK1-KD versus KBM5-T315I, 24 h
How it was run: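 KBM5-T315I lines were empty-vector (NC), PGK1-overexpressing (OE), shPGK1 knockdown (KD), or KD re-transfected with PGK1-WT or PGK1-T378P cDNA. […] WT, OE, KD and T378P cells received test compound 0–80 μmol/L for […]. Viability was read by CCK-8; SEM, n = 3.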

[3] = test system: KBM5-T315I cells-bearing NOD/SCID mice; assay: Tail-vein KBM5-T315I leukemia model in NOD/SCID mice; type: in vivo, mouse; conditions: single agent: imatinib 100 mg/kg, CPU-216 20 mg/kg
How it was run: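 Female NOD/SCID mice aged 4–6 weeks received sublethal irradiation (1.8 Gy), then KBM5-T315I cells by tail vein within 24 h. After 7 days of engraftment, dosing was on alternate days for 4 weeks, with saline as vehicle. Peripheral-blood human CD45⁺ cells were measured by flow cytometry, along with spleen weight and Kaplan–Meier survival. SEM, n ≥ 3.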

[4] = test system: KBM5 cells; assay: CCK-8 cell viability assay, including SynergyFinder synergy analysis; type: cell-based, human; conditions: NG52 combined with imatinib, KBM5, 24 h, CCK-8, SynergyFinder
How it was run: as §1

[5] = test system: VCP-KD-KBM5-T315I cells; assay: CCK-8 cell viability with synergy analysis in VCP-knockdown cells; type: cell-based, human; conditions: NG52 combined with imatinib, 24 h
How it was run: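 Viability was read by CCK-8, and δ-scores were computed in SynergyFinder (>10 synergy, <−10 antagonism).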

[6] = test system: KBM5-T315I cells; assay: LDH / lactate production; type: cell-based, human; conditions: NG52 6.25–50 μmol/L, 24 h
[7] = test system: VCP phosphorylation in KBM5-T315I cells; assay: VCP phosphorylation in cells; type: cell-based, human; conditions: 50 μmol/L NG52, 24 h
How it was run: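 KBM5-T315I cells were treated 24 h with test compound. Lysates were immunoprecipitated with anti-VCP antibody and immunoblotted with a pan-phospho-Ser/Thr antibody.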

[8] = test system: KBM5-T315I cells; assay: Autophagy readouts; type: cell-based, human
[9] = test system: BCR-ABL; assay: BCR-ABL protein level by Western blot; type: cell-based, human; conditions: KBM5-T315I, NG52 0–50 μmol/L, 24 h, dose-dependent
[10] = test system: KBM5-T315I xenograft; assay: Subcutaneous KBM5-T315I xenograft in NOD/SCID mice; type: in vivo, mouse; conditions: CPU-216 20 mg/kg, NG52 100 mg/kg
[11] = KBM5-T315I, Western blot, NG52 dose-dependent, CPU-216 0–6 μmol/L, 0–12 h

## CC1=C(CSC(=S)N2CCCCC2)C(=O)c2ccccc2C1=O [PKM2-IN-1]
[1]; 3 μmol/L, 24 h, CCK-8, KBM5-T315I
  Effect on proliferation: did not affect
[1]; PKM2-IN-1 combined with imatinib, KBM5-T315I
  Synergy score: −4.49

## Cc1ccc(NC(=O)c2ccc(CN3CCN(C)CC3)cc2)cc1Nc1nccc(-c2cccnc2)n1 [imatinib]
[2]
  Sensitivity of PGK1-knockdown cells to the TKI: increased sensitivity
[3]
  Reduction of proportion of cells in the blood (HuCD45): less pronounced
  Splenomegaly: alleviated

## Cc1ccc(C(=O)Nc2ccc(CN3CCN(C)CC3)c(C(F)(F)F)c2)cc1C#Cc1cnc2cccnn12 [ponatinib]
[2]
  Sensitivity of PGK1-knockdown cells to the TKI: increased sensitivity

## CC(C)n1cnc2c(Nc3cccc(Cl)c3)nc(NCCO)nc21 [NG52]
[1]; 0–400 μmol/L, 24 h, CCK-8
  Inhibitory effect on cell viability, KBM5-T315I versus KBM5: better inhibitory effect on KBM5-T315I
[1]; NG52 combined with imatinib, KBM5-T315I pretreated with 3 μmol/L PKM2-IN-1
  Synergy score: 15.16
[1]; NG52 combined with imatinib, NC (empty vector control) KBM5-T315I cells, 24 h
  Synergy score (δ-score): 15.66
[1]; NG52 combined with ponatinib, KBM5-T315I, 24 h, CCK-8, SynergyFinder
  Synergy score (δ-score): 10.11
[4]
  Synergy score (δ-score): −7.32
[5]
  Synergy score (δ-score): 7.57
[6]
  Effect on LDH levels: no significant effect
[7]
  VCP phosphorylation levels: reduction
[8]; KBM5-T315I transfected with GFP-LC3B
  Formation of LC3 puncta: promote
[8]; KBM5-T315I, NG52 50 μmol/L with 10 μmol/L MG132, 24 h
  Beclin 1 ubiquitination: decreased
[8]; [11]
  Beclin 1 expression and LC3B-II/LC3B-I ratio: increased
  SQSTM1 expression: reducing
[8]; KBM5-T315I, NG52 50 μmol/L, CPU-216 6 μmol/L
  Autophagic vesicles (transmission electron microscopy): marked increase
[9]
  BCR-ABL expression: reduced
[10]; imatinib 100 mg/kg
  LC3B-II expression in tumor (immunofluorescence): increased
  SQSTM1 expression in tumor (immunofluorescence): decreased
  Tumor proliferation (Ki-67 staining): significantly reduced
[10]; intragastric every 48 h, 21 days
  Tumor volume: reduce
